According to ChEMBL document CHEMBL1155459, “On-bead screening of a combinatorial fumaric acid derived peptide library yields antiplasmodial cysteine protease inhibitors with unusual peptide sequences” (J Med Chem, 2009):
Peptide text beside a SMILES is read from it.

How the values were obtained:
[1] = Inhibition of Plasmodium falciparum falcipain-2 after 12 hrs by fluorescence spectroscopy-based on-bead assay; parameters: concentration or dose not given beside the values; settings: concentration not given here
Outline: (§1)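 Library members on resin (PEGA, theoretical loading 0.40 mmol/g; added as DMSO suspension, 0.64 mM final inhibitor) preincubated with enzyme 12 h, then Cbz-Phe-Arg-AMC 40 μM added; AMC release followed by fluorescence (ex 380/em 460 nm). Kinetics compared with inhibitor-free amino-PEGA resin.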

[2] = molecular target: Rhodesain (Trypanosoma brucei rhodesiense) (UniProt Q95PM0); test: Inhibition of Trypanosoma brucei rhodesiense rhodesain after 12 hrs by fluorescence spectroscopy-based on-bead assay; parameters: concentration or dose not given beside the values; settings: concentration not given here; outline: as §1
Chain of Rhodesain (Trypanosoma brucei rhodesiense) (Q95PM0 1-450): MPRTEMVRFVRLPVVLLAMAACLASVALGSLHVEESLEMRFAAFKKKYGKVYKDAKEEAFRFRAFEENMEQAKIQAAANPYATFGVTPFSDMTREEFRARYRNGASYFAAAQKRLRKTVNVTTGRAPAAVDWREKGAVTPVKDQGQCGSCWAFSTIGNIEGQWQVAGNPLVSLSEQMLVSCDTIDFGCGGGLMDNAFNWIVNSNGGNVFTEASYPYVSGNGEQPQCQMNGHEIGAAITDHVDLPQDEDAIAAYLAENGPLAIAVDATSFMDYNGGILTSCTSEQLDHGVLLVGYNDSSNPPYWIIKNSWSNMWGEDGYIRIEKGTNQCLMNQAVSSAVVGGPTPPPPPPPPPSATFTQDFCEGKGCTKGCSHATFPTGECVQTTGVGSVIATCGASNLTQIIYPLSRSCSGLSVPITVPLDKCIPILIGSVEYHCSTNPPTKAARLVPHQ

Row | SMILES | inhibition [1] [%] | inhibition [2] [%]
1 | CC(C)[C@H](NC(=O)[C@H](C)NC(=O)[C@@H](NC(=O)[C@H](Cc1ccccc1)NC(=O)/C=C/C(=O)N[C@@H](C)C(=O)NCC(=O)N[C@@H](Cc1ccccc1)C(=O)O)C1CCCCC1)C(N)=O (HELM PEPTIDE1{[C[C@H](NC(=O)/C=C/C(=O)[*:2])C(=O)NCC(=O)N[C@@H](Cc1ccccc1)C(=O)O].F.[O=C([C@@H](N[*:1])C1CCCCC1)[*:2]].A.V.[am]}$$$$V2.0) | 29 | 21
2 | CC(C)C[C@H](NC(=O)[C@@H](NC(=O)[C@H](Cc1ccccc1)NC(=O)/C=C/C(=O)N[C@@H](C)C(=O)NCC(=O)N[C@@H](Cc1ccccc1)C(=O)O)C1CCCCC1)C(=O)N[C@H](C(N)=O)C(C)C (HELM PEPTIDE1{[C[C@H](NC(=O)/C=C/C(=O)[*:2])C(=O)NCC(=O)N[C@@H](Cc1ccccc1)C(=O)O].F.[O=C([C@@H](N[*:1])C1CCCCC1)[*:2]].L.V.[am]}$$$$V2.0) | 56 | 49
3 | CC(C)[C@H](NC(=O)[C@@H](NC(=O)[C@@H](NC(=O)[C@H](Cc1ccccc1)NC(=O)/C=C/C(=O)N[C@@H](C)C(=O)NCC(=O)N[C@@H](Cc1ccccc1)C(=O)O)C1CCCCC1)C(C)C)C(N)=O (HELM PEPTIDE1{[C[C@H](NC(=O)/C=C/C(=O)[*:2])C(=O)NCC(=O)N[C@@H](Cc1ccccc1)C(=O)O].F.[O=C([C@@H](N[*:1])C1CCCCC1)[*:2]].V.V.[am]}$$$$V2.0) | 45 | 49
4 | CC(C)[C@H](NC(=O)[C@H](C)NC(=O)[C@@H](NC(=O)[C@H](Cc1ccccc1)NC(=O)/C=C/C(=O)N[C@@H](C)C(=O)NCC(=O)N[C@@H](Cc1ccccc1)C(=O)O)c1ccccc1)C(N)=O (HELM PEPTIDE1{[C[C@H](NC(=O)/C=C/C(=O)[*:2])C(=O)NCC(=O)N[C@@H](Cc1ccccc1)C(=O)O].F.[Phg].A.V.[am]}$$$$V2.0) | 34 | 47
5 | CC(C)C[C@H](NC(=O)[C@@H](NC(=O)[C@H](Cc1ccccc1)NC(=O)/C=C/C(=O)N[C@@H](C)C(=O)NCC(=O)N[C@@H](Cc1ccccc1)C(=O)O)c1ccccc1)C(=O)N[C@H](C(N)=O)C(C)C (HELM PEPTIDE1{[C[C@H](NC(=O)/C=C/C(=O)[*:2])C(=O)NCC(=O)N[C@@H](Cc1ccccc1)C(=O)O].F.[Phg].L.V.[am]}$$$$V2.0) | 53 | 68
6 | CC(C)[C@H](NC(=O)[C@@H](NC(=O)[C@@H](NC(=O)[C@H](Cc1ccccc1)NC(=O)/C=C/C(=O)N[C@@H](C)C(=O)NCC(=O)N[C@@H](Cc1ccccc1)C(=O)O)c1ccccc1)C(C)C)C(N)=O (HELM PEPTIDE1{[C[C@H](NC(=O)/C=C/C(=O)[*:2])C(=O)NCC(=O)N[C@@H](Cc1ccccc1)C(=O)O].F.[Phg].V.V.[am]}$$$$V2.0) | 58 | 77
7 | CC(C)[C@H](NC(=O)[C@H](C)NC(=O)[C@H](Cc1ccccc1)NC(=O)[C@H](CC(N)=O)NC(=O)/C=C/C(=O)N[C@@H](C)C(=O)NCC(=O)N[C@@H](Cc1ccccc1)C(=O)O)C(N)=O (HELM PEPTIDE1{[C[C@H](NC(=O)/C=C/C(=O)[*:2])C(=O)NCC(=O)N[C@@H](Cc1ccccc1)C(=O)O].N.F.A.V.[am]}$$$$V2.0) | 25 | 47
8 | CC(C)C[C@H](NC(=O)[C@H](Cc1ccccc1)NC(=O)[C@H](CC(N)=O)NC(=O)/C=C/C(=O)N[C@@H](C)C(=O)NCC(=O)N[C@@H](Cc1ccccc1)C(=O)O)C(=O)N[C@H](C(N)=O)C(C)C (HELM PEPTIDE1{[C[C@H](NC(=O)/C=C/C(=O)[*:2])C(=O)NCC(=O)N[C@@H](Cc1ccccc1)C(=O)O].N.F.L.V.[am]}$$$$V2.0) | 58 | 64
9 | CC(C)[C@H](NC(=O)[C@@H](NC(=O)[C@H](Cc1ccccc1)NC(=O)[C@H](CC(N)=O)NC(=O)/C=C/C(=O)N[C@@H](C)C(=O)NCC(=O)N[C@@H](Cc1ccccc1)C(=O)O)C(C)C)C(N)=O (HELM PEPTIDE1{[C[C@H](NC(=O)/C=C/C(=O)[*:2])C(=O)NCC(=O)N[C@@H](Cc1ccccc1)C(=O)O].N.F.V.V.[am]}$$$$V2.0) | 54 | 53
10 | CC[C@H](C)[C@H](NC(=O)[C@H](CC(N)=O)NC(=O)/C=C/C(=O)N[C@@H](C)C(=O)NCC(=O)N[C@@H](Cc1ccccc1)C(=O)O)C(=O)N[C@@H](C)C(=O)N[C@H](C(N)=O)C(C)C (HELM PEPTIDE1{[C[C@H](NC(=O)/C=C/C(=O)[*:2])C(=O)NCC(=O)N[C@@H](Cc1ccccc1)C(=O)O].N.I.A.V.[am]}$$$$V2.0) | 38 | 17
11 | CC[C@H](C)[C@H](NC(=O)[C@H](CC(N)=O)NC(=O)/C=C/C(=O)N[C@@H](C)C(=O)NCC(=O)N[C@@H](Cc1ccccc1)C(=O)O)C(=O)N[C@@H](CC(C)C)C(=O)N[C@H](C(N)=O)C(C)C (HELM PEPTIDE1{[C[C@H](NC(=O)/C=C/C(=O)[*:2])C(=O)NCC(=O)N[C@@H](Cc1ccccc1)C(=O)O].N.I.L.V.[am]}$$$$V2.0) | 47 | 60
12 | CC[C@H](C)[C@H](NC(=O)[C@H](CC(N)=O)NC(=O)/C=C/C(=O)N[C@@H](C)C(=O)NCC(=O)N[C@@H](Cc1ccccc1)C(=O)O)C(=O)N[C@H](C(=O)N[C@H](C(N)=O)C(C)C)C(C)C (HELM PEPTIDE1{[C[C@H](NC(=O)/C=C/C(=O)[*:2])C(=O)NCC(=O)N[C@@H](Cc1ccccc1)C(=O)O].N.I.V.V.[am]}$$$$V2.0) | 33 | 21
13 | CC(C)C[C@H](NC(=O)[C@H](CC(N)=O)NC(=O)/C=C/C(=O)N[C@@H](C)C(=O)NCC(=O)N[C@@H](Cc1ccccc1)C(=O)O)C(=O)N[C@@H](C)C(=O)N[C@H](C(N)=O)C(C)C (HELM PEPTIDE1{[C[C@H](NC(=O)/C=C/C(=O)[*:2])C(=O)NCC(=O)N[C@@H](Cc1ccccc1)C(=O)O].N.L.A.V.[am]}$$$$V2.0) | 33 | 42
14 | CC(C)C[C@H](NC(=O)[C@H](CC(N)=O)NC(=O)/C=C/C(=O)N[C@@H](C)C(=O)NCC(=O)N[C@@H](Cc1ccccc1)C(=O)O)C(=O)N[C@@H](CC(C)C)C(=O)N[C@H](C(N)=O)C(C)C (HELM PEPTIDE1{[C[C@H](NC(=O)/C=C/C(=O)[*:2])C(=O)NCC(=O)N[C@@H](Cc1ccccc1)C(=O)O].N.L.L.V.[am]}$$$$V2.0) | 57 | 59
15 | CC(C)C[C@H](NC(=O)[C@H](CC(N)=O)NC(=O)/C=C/C(=O)N[C@@H](C)C(=O)NCC(=O)N[C@@H](Cc1ccccc1)C(=O)O)C(=O)N[C@H](C(=O)N[C@H](C(N)=O)C(C)C)C(C)C (HELM PEPTIDE1{[C[C@H](NC(=O)/C=C/C(=O)[*:2])C(=O)NCC(=O)N[C@@H](Cc1ccccc1)C(=O)O].N.L.V.V.[am]}$$$$V2.0) | 43 | 50
16 | CC(C)[C@H](NC(=O)[C@H](C)NC(=O)[C@@H](NC(=O)[C@H](CC(N)=O)NC(=O)/C=C/C(=O)N[C@@H](C)C(=O)NCC(=O)N[C@@H](Cc1ccccc1)C(=O)O)C1CCCCC1)C(N)=O (HELM PEPTIDE1{[C[C@H](NC(=O)/C=C/C(=O)[*:2])C(=O)NCC(=O)N[C@@H](Cc1ccccc1)C(=O)O].N.[O=C([C@@H](N[*:1])C1CCCCC1)[*:2]].A.V.[am]}$$$$V2.0) | 45 | 36
